Common to all, as to type: functional
One assay concerns Moraxella catarrhalis. The assay is described as follows: Antibacterial activity against Moraxella catarrhalis ATCC 25238 assessed as inhibition of bacterial growth incubated for 22 to 24 hrs. Particulars: time 22-24 hrs. The essentials:
(§1)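 Broth MIC referenced to an earlier protocol. Inocula come from mid-log cultures sub-cultured on soybean casein digest agar, adjusted to McFarland (~10⁸ CFU/mL), then diluted to ~10⁵ CFU/mL. Compounds and controls are serially diluted from 64 to 0.03 µg/mL. Tested in triplicate, read after 22–24 h at 37 °C. MIC is the lowest concentration with no visible growth.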

The test system of another assay is Enterococcus faecalis. The assay is described as follows: Antibacterial activity against vancomycin resistant Enterococcus faecalis ATCC 700802 assessed as inhibition of bacterial growth incubated for 22 to 24 hrs. Particulars: time 22-24 hrs. In short, it runs like this: (§2)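 Broth microdilution MIC. Strains were subcultured on Soybean Casein Digest Agar, and inocula were taken from mid-log culture, adjusted to McFarland (~10⁸ CFU/mL), then diluted to ~10⁵ CFU/mL. Serial dilutions ran from 64 to 0.03 µg/mL. Plates were incubated 22–24 h at 37 °C, in triplicate. MIC was the lowest concentration with no visible growth.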

In another assay the test system is Enterococcus faecium. The assay is described as follows: Antibacterial activity against Enterococcus faecium ATCC 49624 assessed as inhibition of bacterial growth incubated for 22 to 24 hrs. To be noted: time 22-24 hrs. In short, it runs like this:
as §1

The next assay deals with Escherichia coli. The experiment in a line: Antibacterial activity against clinical isolate Escherichia coli AB 117 assessed as inhibition of bacterial growth incubated for 22 to 24 hrs. Particulars: time 22-24 hrs.
Assay [1] relates to Mycobacterium tuberculosis. The assay is described as follows: Antibacterial activity against Mycobacterium tuberculosis H37Rv ATCC 25618 assessed as inhibition of bacterial growth incubated for 2 days by CLSI protocol based broth microdilution method. Particulars: H37Rv ATCC 25618, 48 h, time 2 day.
In assay [2] the test system is Staphylococcus aureus. The experiment in a line: Antibacterial activity against methicillin resistant Staphylococcus aureus ATCC 33591 assessed as inhibition of bacterial growth incubated for 22 to 24 hrs. Particulars: time 22-24 hrs. The essentials: as §2
The next assay has as its system Acinetobacter baumannii. The assay is described as follows: Antibacterial activity against clinical isolate Acinetobacter baumannii BAA 747 assessed as inhibition of bacterial growth incubated for 22 to 24 hrs. Particulars: time 22-24 hrs.
Assay [3] concerns Staphylococcus aureus. The assay is described as follows: Antibacterial activity against methicillin sensitive Staphylococcus aureus ATCC 29213 assessed as inhibition of bacterial growth incubated for 22 to 24 hrs. Particulars: time 22-24 hrs. The essentials:
as §1

In a further assay the test system is Pseudomonas aeruginosa. The assay is described as follows: Antibacterial activity against clinical isolate Pseudomonas aeruginosa AB 645 assessed as inhibition of bacterial growth incubated for 22 to 24 hrs. Particulars: time 22-24 hrs.
The test system of assay [4] is Mycolicibacterium smegmatis. The experiment in a line: Antibacterial activity against Mycobacterium smegmatis ATCC 607 assessed as inhibition of bacterial growth incubated for 2 days by CLSI protocol based broth microdilution method. Particulars: ATCC 607, 48 h, time 2 day. The essentials: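 CLSI broth microdilution in Middlebrook 7H9 with 10% ADC. Compounds are dissolved in DMSO at 4.0 mg/mL (stock) and serially diluted from 64 to 0.015 µg/mL. Inoculum is ~10⁵ CFU/mL, checked by plating on 7H11 agar. Rifampin and levofloxacin are positive controls; drug-free broth with DMSO is the negative control. Growth inhibition is read after 2 days at 37 °C as MIC.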

Assay [5] concerns Staphylococcus epidermidis. The assay is described as follows: Antibacterial activity against clinical isolate methicillin resistant Staphylococcus epidermidis AB 735 assessed as inhibition of bacterial growth incubated for 22 to 24 hrs. Particulars: time 22-24 hrs.
The next assay relates to Klebsiella pneumoniae. The experiment in a line: Antibacterial activity against clinical isolate Klebsiella pneumoniae AB 356 assessed as inhibition of bacterial growth incubated for 22 to 24 hrs. Particulars: time 22-24 hrs.

Structures are written as SMILES. In brackets after ≈: the same amount, converted by molar mass. A value given as a limit tells only on which side of the number the result lay.

As usually defined, the MIC is the lowest concentration found to suppress growth.

Take `COc1ccc2nc(CN3CCN(S(=O)(=O)c4cccs4)CC3)cc(OC)c2c1`: the MIC (in the assay on Moraxella catarrhalis; with Enterococcus faecalis; with Enterococcus faecium; in the assay on Escherichia coli; in assay [1]; in the assay on Staphylococcus aureus [2]) was above 64 µg/mL each time. For the same compound, the minimum inhibitory concentration (MIC) with Acinetobacter baumannii was above 64 µg/mL; with Staphylococcus aureus [3], above 64 µg/mL; with Pseudomonas aeruginosa, above 64 µg/mL; in [4], 32 µg/mL (≈ 73.8 µM); in assay [5], above 64 µg/mL; in the assay with Klebsiella pneumoniae, above 64 µg/mL.

On to `COc1ccc2nc(CN3CCN(S(=O)(=O)c4ccc(F)cc4)CC3)cc(OC)c2c1`, for which the MIC (in the assay with Moraxella catarrhalis; with Enterococcus faecalis; in the assay with Enterococcus faecium; with Escherichia coli; in [1]; with Staphylococcus aureus [2]) was above 64 µg/mL in each case. Also, the minimum inhibitory concentration (MIC) (with Acinetobacter baumannii; in the assay with Staphylococcus aureus [3]; in the assay with Pseudomonas aeruginosa; in assay [4]; in [5]; in the assay on Klebsiella pneumoniae) was above 64 µg/mL each time.

Take `CC(=O)NC[C@H]1CN(c2ccc(N3CCOCC3)c(F)c2)C(=O)O1` [LINEZOLID]: the MIC with Moraxella catarrhalis was 4 µg/mL (≈ 11.9 µM); in the assay with Enterococcus faecium it was 4 µg/mL (≈ 11.9 µM); in the assay with Escherichia coli, 8 µg/mL (≈ 23.7 µM); with Acinetobacter baumannii, above 64 µg/mL; in the assay on Pseudomonas aeruginosa, above 64 µg/mL; in assay [5] it was 8 µg/mL (≈ 23.7 µM). For the same compound, the MIC with Klebsiella pneumoniae was above 64 µg/mL.

With `COc1cc(CN2CCN(C(=O)c3ccccc3F)CC2)nc2ccc(F)cc12`, the MIC (with Moraxella catarrhalis; with Enterococcus faecalis; in the assay on Enterococcus faecium; in the assay on Escherichia coli; in assay [1]; in the assay on Staphylococcus aureus [2]) was above 64 µg/mL each time. For the same compound, the MIC (in the assay on Acinetobacter baumannii; in the assay with Staphylococcus aureus [3]; with Pseudomonas aeruginosa; in assay [4]; in assay [5]; in the assay with Klebsiella pneumoniae) was above 64 µg/mL throughout.

Turning to `COc1ccc2nc(CN3CCN(S(=O)(=O)c4cccc5ccccc45)CC3)cc(OC)c2c1`, the MIC (in the assay on Moraxella catarrhalis; in the assay with Enterococcus faecalis; with Enterococcus faecium; with Escherichia coli; in assay [1]; with Staphylococcus aureus [2]) was above 64 µg/mL in each case. For the same compound, the minimum inhibitory concentration (MIC) (with Acinetobacter baumannii; in the assay with Staphylococcus aureus [3]; in the assay with Pseudomonas aeruginosa; in assay [4]; in [5]; in the assay on Klebsiella pneumoniae) was above 64 µg/mL throughout.

Regarding `CNS(=O)(=O)N1CCN(Cc2cc(OC)c3cc(OC)ccc3n2)CC1`, the MIC (in the assay with Moraxella catarrhalis; in the assay with Enterococcus faecalis; in the assay with Enterococcus faecium; with Escherichia coli; in [1]; in the assay with Staphylococcus aureus [2]) was above 64 µg/mL each time. In addition, the MIC (with Acinetobacter baumannii; in the assay on Staphylococcus aureus [3]; with Pseudomonas aeruginosa; in assay [4]; in assay [5]; in the assay on Klebsiella pneumoniae) was above 64 µg/mL throughout.

Turning to `COc1ccc(S(=O)(=O)N2CCN(Cc3cc(OC)c4cc(F)ccc4n3)CC2)cc1`, the MIC (in the assay with Moraxella catarrhalis; in the assay with Enterococcus faecalis; in the assay on Enterococcus faecium; in the assay with Escherichia coli; in assay [1]; in the assay on Staphylococcus aureus [2]) was above 64 µg/mL in each case. Further, the minimal inhibitory concentration (MIC) (in the assay with Acinetobacter baumannii; with Staphylococcus aureus [3]; in the assay with Pseudomonas aeruginosa; in assay [4]; in assay [5]; in the assay on Klebsiella pneumoniae) was above 64 µg/mL each time.

On to `COc1cc(CN2CCN(C(=O)c3cccc(F)c3)CC2)nc2ccc(F)cc12`, for which the minimum inhibitory concentration (MIC) (with Moraxella catarrhalis; in the assay on Enterococcus faecalis; in the assay with Enterococcus faecium; in the assay with Escherichia coli; in assay [1]; in the assay on Staphylococcus aureus [2]) was above 64 µg/mL throughout. For the same compound, the MIC (in the assay with Acinetobacter baumannii; with Staphylococcus aureus [3]; with Pseudomonas aeruginosa; in assay [4]; in [5]; in the assay with Klebsiella pneumoniae) was above 64 µg/mL in each case.

On to `COc1ccc2nc(CN3CCN(C(=O)c4ccc(Cl)c(Cl)c4)CC3)cc(OC)c2c1`, for which the MIC in the assay on Moraxella catarrhalis is 64 µg/mL (≈ 139 µM); with Enterococcus faecalis it was above 64 µg/mL; with Enterococcus faecium, above 64 µg/mL; in the assay with Escherichia coli it was above 64 µg/mL; in [1] it was above 64 µg/mL; in the assay with Staphylococcus aureus [2], above 64 µg/mL. Also, the MIC (in the assay with Acinetobacter baumannii; with Staphylococcus aureus [3]; in the assay on Pseudomonas aeruginosa; in assay [4]; in assay [5]; in the assay with Klebsiella pneumoniae) was above 64 µg/mL each time.

For `COc1ccc2nc(CN3CCN(S(=O)(=O)c4ccccc4C(F)(F)F)CC3)cc(OC)c2c1`, the MIC was 1 µg/mL (≈ 2.02 µM) in the assay with Moraxella catarrhalis; 64 µg/mL (≈ 129 µM) in the assay with Enterococcus faecalis; 8 µg/mL (≈ 16.1 µM) in the assay with Enterococcus faecium; 16 µg/mL (≈ 32.3 µM) with Escherichia coli; above 64 µg/mL in [1]; 32 µg/mL (≈ 64.6 µM) in the assay with Staphylococcus aureus [2]. The MIC was above 64 µg/mL in the assay with Acinetobacter baumannii; 4 µg/mL (≈ 8.07 µM) in the assay on Staphylococcus aureus [3]; above 64 µg/mL in the assay on Pseudomonas aeruginosa; above 64 µg/mL in assay [4]; 16 µg/mL (≈ 32.3 µM) in assay [5]; above 64 µg/mL in the assay with Klebsiella pneumoniae.

Consider `COc1ccc2nc(CN3CCN(C(=O)c4ccccc4OC)CC3)cc(OC)c2c1`, for which the minimum inhibitory concentration (MIC) (in the assay with Moraxella catarrhalis; with Enterococcus faecalis; with Enterococcus faecium; with Escherichia coli; in [1]; in the assay on Staphylococcus aureus [2]) was above 64 µg/mL throughout. For the same compound, the minimum inhibitory concentration (MIC) (in the assay on Acinetobacter baumannii; with Staphylococcus aureus [3]; in the assay on Pseudomonas aeruginosa; in assay [4]; in assay [5]; with Klebsiella pneumoniae) was above 64 µg/mL in each case.

Consider `CO[C@H]1/C=C/O[C@@]2(C)Oc3c(C)c(O)c4c(O)c(c(/C=N/N5CCN(C)CC5)c(O)c4c3C2=O)NC(=O)/C(C)=C\C=C\[C@H](C)[C@H](O)[C@@H](C)[C@@H](O)[C@@H](C)[C@H](OC(C)=O)[C@@H]1C` [RIFAMPIN], for which the MIC is 4 µg/mL (≈ 4.86 µM) in assay [1] and 0.5 µg/mL (≈ 0.608 µM) in assay [4].

Regarding `COc1ccc2nc(CN3CCN(S(=O)(=O)c4c(F)c(F)c(F)c(F)c4F)CC3)cc(OC)c2c1`, the minimal inhibitory concentration (MIC) (with Moraxella catarrhalis; in the assay on Enterococcus faecalis; in the assay with Enterococcus faecium; with Escherichia coli; in assay [1]; in the assay with Staphylococcus aureus [2]) was above 64 µg/mL in each case. Moreover, the MIC (with Acinetobacter baumannii; in the assay with Staphylococcus aureus [3]; in the assay on Pseudomonas aeruginosa; in [4]; in assay [5]; in the assay with Klebsiella pneumoniae) was above 64 µg/mL throughout.

`COc1ccc2nc(CN3CCN(C(=O)C4CCC4)CC3)cc(OC)c2c1`: the minimum inhibitory concentration (MIC) is 2 µg/mL (≈ 5.41 µM) with Moraxella catarrhalis; above 64 µg/mL with Enterococcus faecalis; above 64 µg/mL in the assay with Enterococcus faecium; above 64 µg/mL with Escherichia coli; above 64 µg/mL in [1]; above 64 µg/mL with Staphylococcus aureus [2]. The MIC (in the assay on Acinetobacter baumannii; with Staphylococcus aureus [3]; in the assay with Pseudomonas aeruginosa; in assay [4]; in [5]; in the assay with Klebsiella pneumoniae) was above 64 µg/mL each time.

As for `O=C(O)c1cn(C2CC2)c2cc(N3CCNCC3)c(F)cc2c1=O` [CIPROFLOXACIN], the minimum inhibitory concentration (MIC) was 0.03 µg/mL (≈ 0.0905 µM) in the assay with Moraxella catarrhalis; 0.5 µg/mL (≈ 1.51 µM) in the assay on Enterococcus faecalis; 2 µg/mL (≈ 6.04 µM) in the assay with Enterococcus faecium; 1 µg/mL (≈ 3.02 µM) with Staphylococcus aureus [2]; 0.5 µg/mL (≈ 1.51 µM) with Staphylococcus aureus [3].

For `COc1cc(Cc2cnc(N)nc2N)cc(OC)c1OC` [TRIMETHOPRIM], the MIC with Moraxella catarrhalis is 4 µg/mL (≈ 13.8 µM); in the assay with Enterococcus faecalis, 0.25 µg/mL (≈ 0.861 µM); in the assay on Enterococcus faecium, 0.03 µg/mL (≈ 0.103 µM); in the assay with Escherichia coli, 16 µg/mL (≈ 55.1 µM); with Staphylococcus aureus [2], 8 µg/mL (≈ 27.6 µM); in the assay with Acinetobacter baumannii it was above 8 µg/mL. The MIC with Staphylococcus aureus [3] is 4 µg/mL (≈ 13.8 µM); in the assay with Pseudomonas aeruginosa it was above 8 µg/mL; in assay [5], above 8 µg/mL; in the assay with Klebsiella pneumoniae it was 2 µg/mL (≈ 6.89 µM).

Consider `C[C@H]1COc2c(N3CCN(C)CC3)c(F)cc3c(=O)c(C(=O)O)cn1c23.C[C@H]1COc2c(N3CCN(C)CC3)c(F)cc3c(=O)c(C(=O)O)cn1c23.O` [LEVOFLOXACIN], for which the figures for the minimal inhibitory concentration (MIC) in [1] and in [4] were 2 µg/mL and 0.125 µg/mL, respectively.

The record behind these values is ChEMBL document CHEMBL5230166, “Novel quinoline-piperazine hybrids: the design, synthesis and evaluation of antibacterial and antituberculosis properties” (RSC Med Chem, 2023).
